Results: ChEMBL document CHEMBL4145675, “2-Phenylquinoline S. aureus NorA Efflux Pump Inhibitors: Evaluation of the Importance of Methoxy Group Introduction” (J Med Chem, 2018)
Values after ≈ are worked out from the molar mass of the structure shown. Active and inactive are the calls of the source. The rule behind the calls is not given here.

Columns and labels:
[1] = target: T1, Quinolone resistance protein NorA (Staphylococcus aureus) (UniProt P0A0J7); experiment: Inhibition of NorA in Staphylococcus aureus SA-1199B expressing GrlA A116E mutant assessed as reduction in EtBr efflux at 50 uM incubated for 5 mins by fluorescence based assay
T1 sequence (whole entry): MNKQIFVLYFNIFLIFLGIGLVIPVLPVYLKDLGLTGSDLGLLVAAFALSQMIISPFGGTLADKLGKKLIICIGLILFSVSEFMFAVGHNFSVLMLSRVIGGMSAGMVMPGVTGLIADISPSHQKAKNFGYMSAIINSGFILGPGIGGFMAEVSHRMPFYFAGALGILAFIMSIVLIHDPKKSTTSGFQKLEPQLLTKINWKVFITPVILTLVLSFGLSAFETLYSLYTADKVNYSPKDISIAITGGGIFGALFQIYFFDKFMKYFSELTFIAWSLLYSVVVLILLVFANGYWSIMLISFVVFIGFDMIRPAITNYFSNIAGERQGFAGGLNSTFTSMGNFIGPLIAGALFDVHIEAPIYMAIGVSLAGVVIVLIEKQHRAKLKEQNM
How it was run: (§1)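 Cells were grown overnight in cation-supplemented Mueller-Hinton broth at 35 °C and subcultured to OD600 0.7–0.8. They were loaded at OD600 0.8 with 25 µM EtBr plus 100 µM CCCP (final) for 20 min at room temperature. Cells were then resuspended in fresh broth with or without compound, 50 µM for the single-point screen or a concentration series for IC50. Fluorescence (ex 485/em 645 nm) was read for 5 min. Inhibition was calculated from the fluorescence decrease versus untreated cells. Biological triplicate, each run twice.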

[2] = tested on: Staphylococcus aureus; experiment: Antimicrobial activity against Staphylococcus aureus SA-1199B expressing wild type norA and co-expressing GrlA A116E mutant by microdilution method; type: organism-based; conditions: in vivo
How it was run: (§2)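 CLSI broth microdilution MIC of the compound alone. Strains: SA-K1902 (norA deleted), SA-K2378 (SA-K1902 carrying norA plus its promoter on multicopy plasmid pCU1), SA-1199B (norA overexpressing, GrlA A116E).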

[3] = tested on: Staphylococcus aureus; experiment: Synergistic potentiation of ciprofloxacin-induced antimicrobial activity against wild type Staphylococcus aureus ATCC 25923 at 0.78 to 100 ug/ml by microdilution method based Checkerboard assay; type: functional, organism-based
[4] = tested on: Staphylococcus aureus; experiment: Antimicrobial activity against Staphylococcus aureus SA-1199B expressing wild type norA by microdilution method; type: organism-based; conditions: in vivo
How it was run: (§3)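 Broth microdilution MIC per CLSI guidelines. ATCC 25923 is norA wild-type. SA-1199B overexpresses norA and carries an A116E GrlA substitution.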

[5] = tested on: Staphylococcus aureus; experiment: Synergistic potentiation of ciprofloxacin-induced antimicrobial activity against Staphylococcus aureus SA-1199 at 0.78 to 100 ug/ml by microdilution method based Checkerboard assay; type: functional, organism-based
[6] = target: T1, Quinolone resistance protein NorA (Staphylococcus aureus); experiment: Inhibition of NorA in Staphylococcus aureus SA-1199B expressing GrlA A116E mutant assessed as minimal potentiating drug concentration causing 8 fold reduction in ciprofloxacin MIC by microdilution method based Checkerboard assay
[7] = target: T1, Quinolone resistance protein NorA (Staphylococcus aureus); experiment: Inhibition of NorA in Staphylococcus aureus SA-1199B expressing GrlA A116E mutant assessed as synergistic potentiation of ciprofloxacin-induced antimicrobial activity at 0.78 to 100 ug/ml by microdilution method based Checkerboard assay
[8] = target: Quinolone resistance protein NorA (Staphylococcus aureus, UniProt P0A0J7, A116E); experiment: Inhibition of NorA in Staphylococcus aureus SA-1199B expressing GrlA A116E mutant assessed as reduction in EtBr efflux incubated for 5 mins by fluorescence based assay; how it was run: as §1
[9] = tested on: Staphylococcus aureus; experiment: Antimicrobial activity against Staphylococcus aureus ATCC 25923 by microdilution method; type: organism-based; conditions: in vivo; how it was run: as §3
[10] = target: T1, Quinolone resistance protein NorA (Staphylococcus aureus); experiment: Inhibition of NorA in Staphylococcus aureus SA-1199B expressing GrlA A116E mutant assessed as synergistic potentiation of ciprofloxacin-induced antimicrobial activity at 0.78 ug/ml by microdilution method based Checkerboard assay
[11] = tested on: Staphylococcus aureus; experiment: Antimicrobial activity against NorA deficient Staphylococcus aureus SA-K1902 by microdilution method; type: organism-based; conditions: in vivo; how it was run: as §2

| SMILES | inhibition [1] [%] | MIC [2] [µM] | synergistic potentiation of ciprofloxacin activity [3] | MIC [4] [µg/mL] | inhibition [5] | Activity [6] [µg/mL] | inhibition [7] | IC50 [8] [µM] | MIC [9] [µg/mL] | inhibition [10] | MIC [11] [µg/mL] |
| --- | --- | --- | --- | --- | --- | --- | --- | --- | --- | --- | --- |
| CCCOc1ccc(-c2cc(OCCN3CCN(Cc4ccccc4)CC3)c3cc(OC)ccc3n2)cc1 | 32 | – | – | – | – | – | – | – | – | – | – |
| CCCOc1ccc(-c2cc(OCCN3CCCCCC3)c3c(OC)cc(OC)cc3n2)cc1 | 74.1 | – | – | – | – | – | – | – | – | – | – |
| CCCOc1ccc(-c2cc(OCCCN(C)C)c3cccc(OC)c3n2)cc1 | 64.7 | – | – | – | – | – | – | – | – | – | – |
| CCCOc1ccc(-c2cc(O)c3ccc(OC)cc3n2)cc1 | 55.7 | – | – | – | – | – | – | – | – | – | – |
| CCCOc1ccc(-c2cc(OCCN3CCN(Cc4ccccc4)CC3)c3ccc(OC)cc3n2)cc1 | 92.1 | > 195 | Active | > 100 | Active | > 100 | Active | 7.3 | > 100 | – | – |
| CCCOc1ccc(-c2cc(OCCN3CCCCCC3)c3cc(OC)c(OC)cc3n2)cc1 | 67.9 | – | – | – | – | – | – | – | – | – | – |
| CCCOc1ccc(-c2cc(OCCN(CC)CC)c3cc(OC)cc(OC)c3n2)cc1 | 92.4 | > 228 | Active | > 100 | Active | 6.25 | Active | 4.6 | 100 (≈ 228 µM) | – | – |
| CCCOc1ccc(-c2cc(OCCCl)c3cccc(OC)c3n2)cc1 | 6.8 | – | – | – | – | – | – | – | – | – | – |
| CCCOc1ccc(-c2cc(OCCN(CC)CC)c3c(OC)cccc3n2)cc1 | 96.5 | 30.6 (≈ 12.5 µg/mL) | Active | 12.5 (≈ 30.6 µM) | Active | 3.13 | Active | 9.4 | 12.5 (≈ 30.6 µM) | Active | – |
| CCCOc1ccc(-c2cc(OCCCN(C)C)c3ccc(OC)cc3n2)cc1 | 100 | 232 (≈ 91.5 µg/mL) | Active | 100 (≈ 253 µM) | Active | 6.25 | Active | 4.3 | 100 (≈ 253 µM) | – | – |
| CCCOc1ccc(-c2cc(OCCN3CCNCC3)c3ccc(OC)cc3n2)cc1 | 100 | 237 (≈ 99.9 µg/mL) | Active | 100 (≈ 237 µM) | Active | 6.25 | Active | 5.5 | 100 (≈ 237 µM) | – | – |
| CCCOc1ccc(-c2cc(OCCN3CCCCCC3)c3c(OC)cccc3n2)cc1 | 74.8 | – | – | – | – | – | – | – | – | – | – |
| CCCOc1ccc(-c2cc(O)c3cc(OC)c(OC)cc3n2)cc1 | 79.2 | – | – | – | – | – | – | – | – | – | – |
| CCCOc1ccc(-c2cc(OCCN3CCCCC3)c3cc(OC)c(OC)cc3n2)cc1 | 92.1 | > 222 | Active | > 100 | Active | 3.13 | Active | 3.9 | 100 (≈ 222 µM) | – | – |
| CCCOc1ccc(-c2cc(OCCN3CCCCCC3)c3cc(OC)cc(OC)c3n2)cc1 | 80.3 | > 215 | Active | > 100 | Active | 1.56 | Active | 1.8 | > 100 | Active | – |
| C=COc1cc(-c2ccc(OCCC)cc2)nc2c(OC)cccc12 | 13.3 | – | – | – | – | – | – | – | – | – | – |
| CCCOc1ccc(-c2cc(OCCN3CCc4cc(OC)c(OC)cc4C3)c3cccc(OC)c3n2)cc1 | 65.5 | – | – | – | – | – | – | – | – | – | – |
| CCCOc1ccc(-c2cc(OCCN3CCCCC3)c3cc(OC)cc(OC)c3n2)cc1 | 93.8 | > 222 | Active | > 100 | Active | 6.25 | Active | 3.8 | 100 (≈ 222 µM) | – | – |

| SMILES | inhibition [1] [%] | MIC [2] [µM] | synergistic potentiation of ciprofloxacin activity [3] | MIC [4] [µg/mL] | inhibition [5] | Activity [6] [µg/mL] | inhibition [7] | IC50 [8] [µM] | MIC [9] [µg/mL] | inhibition [10] | MIC [11] [µg/mL] |
| --- | --- | --- | --- | --- | --- | --- | --- | --- | --- | --- | --- |
| CCCOc1ccc(-c2cc(OCCN3CCNCC3)c3cccc(OC)c3n2)cc1 | 100 | > 237 | Active | > 100 | Active | 25 | Active | 9.9 | > 100 | – | – |
| CCCOc1ccc(-c2cc(OCCCl)c3cc(OC)ccc3n2)cc1 | 10.5 | – | – | – | – | – | – | – | – | – | – |
| CCCOc1ccc(-c2cc(OCCN3CCc4cc(OC)c(OC)cc4C3)c3cc(OC)ccc3n2)cc1 | 33 | – | – | – | – | – | – | – | – | – | – |
| CCCOc1ccc(-c2cc(OCCN3CCCCCC3)c3cccc(OC)c3n2)cc1 | 72.8 | – | – | – | – | – | – | – | – | – | – |
| CCCOc1ccc(-c2cc(OCCN3CCNCC3)c3cc(OC)ccc3n2)cc1 | 84.4 | 29.6 (≈ 12.5 µg/mL) | – | – | – | – | – | 15.6 | – | – | – |
| CCCOc1ccc(-c2cc(OCCCN(C)C)c3cc(OC)ccc3n2)cc1 | 79.5 | – | – | – | – | – | – | – | – | – | – |
| CCCOc1ccc(-c2cc(OCCN3CCCCCC3)c3ccc(OC)cc3n2)cc1 | 91.3 | 212.3 (≈ 92.3 µg/mL) | Active | 100 (≈ 230 µM) | Active | 3.13 | Active | 4.9 | > 100 | Active | – |
| CCCOc1ccc(-c2cc(OCCN3CCCCC3)c3c(OC)cccc3n2)cc1 | 83.4 | 59.4 (≈ 25 µg/mL) | – | – | – | – | – | 19.1 | – | – | – |
| CCCOc1ccc(-c2cc(OCCCl)c3ccc(OC)cc3n2)cc1 | 57.5 | – | – | – | – | – | – | – | – | – | – |
| CCCOc1ccc(-c2cc(OCCN(CC)CC)c3cccc(OC)c3n2)cc1 | 83.1 | 245 (≈ 100 µg/mL) | – | – | – | – | – | 13.7 | – | – | – |
| CCCOc1ccc(-c2cc(OCCN(CC)CC)c3cc(OC)c(OC)cc3n2)cc1 | 95.4 | > 228 | Active | > 100 | Active | 50 | Active | 4.1 | 100 (≈ 228 µM) | – | – |
| CCCOc1ccc(-c2cc(OCCN3CCCCC3)c3c(OC)cc(OC)cc3n2)cc1 | 49.7 | – | – | – | – | – | – | – | – | – | – |
| CCCOc1ccc(-c2cc(OCCN(CC)CC)c3c(OC)cc(OC)cc3n2)cc1 | 93.1 | > 228 | Active | > 100 | Active | 1.56 | Active | 2.8 | 100 (≈ 228 µM) | – | 25 (≈ 57 µM) |
| CCCOc1ccc(-c2cc(OCCN3CCCCCC3)c3cc(OC)ccc3n2)cc1 | 92.2 | 28.7 (≈ 12.5 µg/mL) | Active | 25 (≈ 57.5 µM) | Active | < 3.13 | Active | 8.1 | 12.5 (≈ 28.8 µM) | – | – |
| CCCOc1ccc(-c2cc(O)c3c(OC)cccc3n2)cc1 | 91.4 | 40.4 (≈ 12.5 µg/mL) | – | – | – | – | – | 4.1 | – | – | – |
| CCCOc1ccc(-c2cc(OCCN3CCc4cc(OC)c(OC)cc4C3)c3ccc(OC)cc3n2)cc1 | 91 | > 189 | Active | > 100 | Active | 3.13 | Active | 4.7 | > 100 | Active | – |
| CCCOc1ccc(-c2cc(OCCN3CCCCC3)c3cccc(OC)c3n2)cc1 | 88.7 | 238 (≈ 100 µg/mL) | – | – | – | – | – | 11.9 | – | – | – |
